Results published in PMC3711763 (The Journal of neuroscience : the official journal of the …, 2013).
Where two headings read alike, the source gives them in different places.

How the values were obtained:
5-HT2AR = 5-HT2AR (Homo sapiens, UniProt P28223); test: intracellular calcium release in 5-HT2AR–CHO cells; type: cell-based; conditions: for Cai2+ release, peptide alone, in 5-HT2AR–CHO cells: 15 min, peptide alone (data not shown); for effect on 5-HT-mediated Cai2+ release in 5-HT2AR–CHO cells: 15 min preincubation, 10 nM 5-HT
circular dichroism = type: physicochemical; conditions: in water; 3L4F 300 μM, 3L4F-F1 100 and 300 μM; three independent trials
5-HT2CR = conditions: for Cai2+ release, peptide alone (unstimulated): no agonist, fluorescence; for effect on 5-HT-evoked Cai2+ release: ANOVA main effect
male Sprague Dawley rats [1] = test: spontaneous locomotor activity; type: in vivo, rat; conditions: i.p.
male Sprague Dawley rats [2] = test: 1-choice serial reaction time; type: in vivo, rat; conditions: i.p.; for % Accuracy / % Omissions / Latency to start / Response latency / Time to finish: mean ± SEM; for number of reinforcers earned (combination study) / premature responses (combination study): alone or combined
In short: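 Male Sprague Dawley rats (225–325 g) were housed two per cage and food-restricted to 90% of free-feeding weight. They were trained until stable: >80% accuracy and <20% omissions for five consecutive sessions at the final stage (0.5 s stimulus, 5 s limited hold, 5 s ITI), with <15% variability. Test compound or saline vehicle was given i.p. 15 min pre-session. Data were analysed by one-way repeated-measures ANOVA with Dunnett's test versus saline.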

[3] = test system: impulsive action in the 5-CSRT task; conditions: cited from earlier work
[4] = test system: 5-HT2CR and PTEN protein expression, 5-HT2CR–CHO cells; test: Western blot of protein expression in 5-HT2CR–CHO cells; type: cell-based, human 5-HT2CR; CHO cells; conditions: 1 pM, 15 min preincubation
In short: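 Cells were rinsed in ice-cold Krebs' solution, pelleted, and homogenized in HEPES/EDTA/EGTA/DTT buffer containing protease and phosphatase inhibitors. The membrane pellet from differential centrifugation was resuspended in buffer with 400 mM NaCl and 0.5% NP-40. Protein was quantified by BCA, reduced and heated at 70°C for 20 min, run on 4–12% Bis-Tris SDS-PAGE and transferred to PVDF. Blots were probed with primary antibody overnight and secondary for 45 min, then read by infrared imaging.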

[5] = test system: 5-HT2CR–PTEN complex in VTA; test: co-IP of 5-HT2CR–PTEN complex in rat VTA after systemic administration; type: in vivo; conditions: 10 μmol/kg, i.p., killed 5 min later, relative to vehicle (saline)
[6] = 15 min preincubation, Calcium 4 dye
[7] = TAT–3L4F 0.1 μmol/kg, WAY163909 1 mg/kg, alone or combined
[8] = TAT–3L4F 0.1 μmol/kg, WAY163909 1 mg/kg, alone or combined, p < 0.05
[9] = 0.5 and 1 mg/kg, versus saline, p < 0.05
[10] = TAT–3L4F 0.3 μmol/kg, WAY163909 0.1 mg/kg, versus saline
[11] = WAY163909 0.1 mg/kg, combination study
[12] = 1 μmol/kg, versus saline, p < 0.05
[13] = TAT–3L4F 0.3 μmol/kg, combination study
[14] = 15 min preincubation, 1 nM 5-HT

Sequence of 5-HT2AR (P28223 whole entry): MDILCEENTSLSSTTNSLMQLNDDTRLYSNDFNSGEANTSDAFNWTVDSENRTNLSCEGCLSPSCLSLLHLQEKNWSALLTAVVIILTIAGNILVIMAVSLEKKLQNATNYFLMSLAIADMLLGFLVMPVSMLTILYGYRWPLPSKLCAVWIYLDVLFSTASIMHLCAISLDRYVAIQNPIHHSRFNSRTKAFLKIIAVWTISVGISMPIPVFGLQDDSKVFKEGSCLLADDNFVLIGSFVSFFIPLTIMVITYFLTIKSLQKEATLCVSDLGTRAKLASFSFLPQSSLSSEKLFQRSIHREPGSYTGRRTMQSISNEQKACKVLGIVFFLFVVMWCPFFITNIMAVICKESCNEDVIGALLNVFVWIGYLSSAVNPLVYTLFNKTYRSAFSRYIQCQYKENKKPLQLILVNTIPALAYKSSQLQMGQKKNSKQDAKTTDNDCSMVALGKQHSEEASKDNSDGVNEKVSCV

Compound: Ac-PNQDQNAR-NH2 [3L4F-F1]
- Cai2+ release, peptide alone, in 5-HT2AR–CHO cells (5-HT2AR): did not induce Cai2+ release
- effect on 5-HT-mediated Cai2+ release in 5-HT2AR–CHO cells (5-HT2AR): did not induce Cai2+ release or alter Cai2+ release evoked by 10 nM 5-HT
- CD signal at 222 nm (circular dichroism): shallow inflection point at 222 nm
- α-helix content by CD (circular dichroism): 10–30%
- Cai2+ release, peptide alone (unstimulated) (5-HT2CR; [6]): did not induce Cai2+ release
- concentrations that significantly increased Cai2+ release versus 1 nM 5-HT (5-HT2CR; 15 min preincubation, 1 nM 5-HT, Calcium 4 dye, FlexStation3, p < 0.05): 10 ^−13 to 10 ^−9 M

Compound: c1cc2c3c(c1)[C@H]1CCC[C@H]1N3CCNC2 [WAY163909, (7bR, 10aR)-1,2,3,4,8,9,10,10a-octa-hydro-7bH-cyclopenta-(b)(1,4)diazepino (6,7,1hi)indole]
- total vertical activity, 70 min (combination study) (male Sprague Dawley rats [1]; [7]): No main effect of treatment was observed for vertical activity
- vertical activity, 5-min bins (combination study) (male Sprague Dawley rats [1]; [7]): No main effect of treatment
- central ambulation, 5-min bins (combination study) (male Sprague Dawley rats [1]; [8]): significantly reduced central ambulation versus saline at 10 min
- peripheral ambulation, 5-min bins (combination study) (male Sprague Dawley rats [1]; [8]): significantly reduced peripheral ambulation versus saline at 5 and 10 min
- total central ambulation, 70 min (combination study) (male Sprague Dawley rats [1]; [8]): but not either ligand alone
- total horizontal ambulation, 70 min (combination study) (male Sprague Dawley rats [1]; TAT–3L4F 0.1 μmol/kg, WAY163909 1 mg/kg, alone or combined, versus saline): neither ligands tested alone at chosen doses altered total horizontal ambulation
- % Accuracy (male Sprague Dawley rats [2]; 0.05 mg/kg): 100.52 ± 0.4%
- % Omissions (male Sprague Dawley rats [2]; 0.05 mg/kg): 6.23 ± 1.1%
- Latency to start (male Sprague Dawley rats [2]; 0.05 mg/kg): 0.69 ± 0.2 s
- Response latency (male Sprague Dawley rats [2]; 0.05 mg/kg): 2.75 ± 0.4 s
- Time to finish (male Sprague Dawley rats [2]; 0.05 mg/kg): 933.62 ± 29.4 s
- % Accuracy (male Sprague Dawley rats [2]; 0.1 mg/kg, dose-response study): 100.72 ± 0.5%
- % Omissions (male Sprague Dawley rats [2]; 0.1 mg/kg, dose-response study): 5.40 ± 0.9%
- Latency to start (male Sprague Dawley rats [2]; 0.1 mg/kg, dose-response study): 1.13 ± 0.2 s
- Response latency (male Sprague Dawley rats [2]; 0.1 mg/kg, dose-response study): 2.57 ± 0.2 s
- Time to finish (male Sprague Dawley rats [2]; 0.1 mg/kg, dose-response study): 923.55 ± 16.5 s
- % Accuracy (male Sprague Dawley rats [2]; 0.2 mg/kg): 100.15 ± 0.7%
- % Omissions (male Sprague Dawley rats [2]; 0.2 mg/kg): 6.26 ± 1.6%
- Latency to start (male Sprague Dawley rats [2]; 0.2 mg/kg): 0.85 ± 0.2 s
- Response latency (male Sprague Dawley rats [2]; 0.2 mg/kg): 2.84 ± 0.4 s
- Time to finish (male Sprague Dawley rats [2]; 0.2 mg/kg): 941.12 ± 34.9 s
- % Accuracy (male Sprague Dawley rats [2]; 0.5 mg/kg): 100.61 ± 0.4%
- % Omissions (male Sprague Dawley rats [2]; 0.5 mg/kg): 5.85 ± 0.9%
- Latency to start (male Sprague Dawley rats [2]; 0.5 mg/kg): 0.62 ± 0.1 s
- Response latency (male Sprague Dawley rats [2]; 0.5 mg/kg): 2.54 ± 0.2 s
- Time to finish (male Sprague Dawley rats [2]; 0.5 mg/kg): 926.23 ± 17.3 s
- % Accuracy (male Sprague Dawley rats [2]; 1 mg/kg): 101.48 ± 0.6%
- % Omissions (male Sprague Dawley rats [2]; 1 mg/kg): 8.94 ± 0.7%
- Latency to start (male Sprague Dawley rats [2]; 1 mg/kg): 1.11 ± 0.2 s
- Response latency (male Sprague Dawley rats [2]; 1 mg/kg): 3.06 ± 0.4 s
- Time to finish (male Sprague Dawley rats [2]; 1 mg/kg): 981.14 ± 33.7 s
- number of reinforcers earned (male Sprague Dawley rats [2]; [9]): increased the number of reinforcers earned versus saline
- premature responses (male Sprague Dawley rats [2]; [9]): decreased premature responses versus saline
- number of reinforcers earned (combination study) (male Sprague Dawley rats [2]; [10]): Neither 0.3 μmol/kg TAT–3L4F nor 0.1 mg/kg WAY163909 alone altered the number of reinforcers earned versus saline
- premature responses (combination study) (male Sprague Dawley rats [2]; [10]): Neither 0.3 μmol/kg TAT–3L4F nor 0.1 mg/kg WAY163909 alone altered premature responses
- % Accuracy (male Sprague Dawley rats [2]; [11]): 100.21 ± 0.8%
- % Omissions (male Sprague Dawley rats [2]; [11]): 5.45 ± 1.0%
- Latency to start (male Sprague Dawley rats [2]; [11]): 1.11 ± 0.3 s
- Response latency (male Sprague Dawley rats [2]; [11]): 2.83 ± 0.5 s
- Time to finish (male Sprague Dawley rats [2]; [11]): 948.78 ± 37.7 s
- additional measures of task performance (male Sprague Dawley rats [2]; accuracy, motivation, motility indices): did not alter additional measures of task performance, including accuracy, motivation, or motility indices
- impulsive action by premature responses in the 5-CSRT task ([3]; ref Navarra et al., 2008): potently suppress

Compound: Cc1cc2c(cc1Cl)N(C(=O)Nc1ccc(Oc3cccnc3C)nc1)CC2.Cl.Cl [SB242084, 6-chloro-5-methyl-1-((2-(2-methylpyrid-3-yloxy)pyrid-5-yl)carbamoyl)indoline dihydrochloride]
- impulsive action by premature responses in the 5-CSRT task ([3]; ref Winstanley et al., 2004b, Fletcher et al., 2007): increase impulsive action

Compound: Ac-PNQDQNARRRKKKERR-NH2 [3L4F]
- membrane protein expression levels of 5-HT2CR or PTEN [4]: unchanged
- Cai2+ release, peptide alone, in 5-HT2AR–CHO cells (5-HT2AR): nor did it alter Cai2+ release when tested alone
- effect on 5-HT-mediated Cai2+ release in 5-HT2AR–CHO cells (5-HT2AR): did not potentiate 5-HT-mediated (10 nM) Cai2+ release
- CD signal at 222 nm (circular dichroism): clear inflection point at 222 nm
- α-helix content by CD (circular dichroism): < 50%
- cellular entry without TAT conjugation (5-HT2CR): TAT conjugation is not necessary for cellular entry
- Emax of 5-HT-evoked Cai2+ release in presence of peptide (5-HT2CR; 1 pM peptide, 15 min, 5-HT concentration response, p < 0.05): 120.7 % of maximal response for 5-HT
- Cai2+ release, peptide alone (unstimulated) (5-HT2CR; [6]): did not alter unstimulated Cai2+ release

Compound: Ac-YGRKKRRQRRRPNPDQKPRRKKKEKR-NH2 [rat TAT–3L4F]
- intensity of PTEN immunoreactive band after IP for 5-HT2CR, VTA [5]: attenuated relative to vehicle (saline) treatment
- effect across multiple activity measures (male Sprague Dawley rats [1]; 0.1 μmol/kg, alone): ineffective across multiple activity measures
- horizontal ambulation, 5-min bins (male Sprague Dawley rats [1]; 1 μmol/kg, 15 min before test, versus saline, p < 0.05): significantly reduced horizontal ambulation versus saline at 5, 10, and 15 min
- total horizontal ambulation, 70 min (male Sprague Dawley rats [1]; [12]): significantly reduced total horizontal ambulation versus saline
- total peripheral ambulation, 70 min (male Sprague Dawley rats [1]; [12]): significantly reduced peripheral ambulation versus saline
- central ambulation, 5-min bins (male Sprague Dawley rats [1]; 0.1 or 1 μmol/kg): No main effect of treatment
- vertical activity, 5-min bins (male Sprague Dawley rats [1]; 0.1 or 1 μmol/kg): No main effect of treatment
- total vertical activity, 70 min (combination study) (male Sprague Dawley rats [1]; [7]): No main effect of treatment was observed for vertical activity
- vertical activity, 5-min bins (combination study) (male Sprague Dawley rats [1]; [7]): No main effect of treatment
- total central ambulation, 70 min (combination study) (male Sprague Dawley rats [1]; [8]): but not either ligand alone
- number of reinforcers earned (combination study) (male Sprague Dawley rats [2]; [10]): Neither 0.3 μmol/kg TAT–3L4F nor 0.1 mg/kg WAY163909 alone altered the number of reinforcers earned versus saline
- premature responses (combination study) (male Sprague Dawley rats [2]; [10]): Neither 0.3 μmol/kg TAT–3L4F nor 0.1 mg/kg WAY163909 alone altered premature responses
- % Accuracy (male Sprague Dawley rats [2]; [13]): 98.69 ± 0.6%
- % Omissions (male Sprague Dawley rats [2]; [13]): 4.77 ± 1.0%
- Latency to start (male Sprague Dawley rats [2]; [13]): 1.00 ± 0.6 s
- Response latency (male Sprague Dawley rats [2]; [13]): 2.19 ± 0.2 s
- Time to finish (male Sprague Dawley rats [2]; [13]): 875.10 ± 15.3 s

Compound: Ac-QNARRRKK-NH2 [3L4F-F2]
- Cai2+ release, peptide alone, in 5-HT2AR–CHO cells (5-HT2AR): did not induce Cai2+ release
- effect on 5-HT-mediated Cai2+ release in 5-HT2AR–CHO cells (5-HT2AR): did not induce Cai2+ release or alter Cai2+ release evoked by 10 nM 5-HT
- Cai2+ release, peptide alone (unstimulated) (5-HT2CR; [6]): did not induce Cai2+ release
- effect on 5-HT-evoked Cai2+ release (5-HT2CR; [14]): No main effect

Compound: Ac-RRKKKERR-NH2 [3L4F-F3]
- Cai2+ release, peptide alone, in 5-HT2AR–CHO cells (5-HT2AR): did not induce Cai2+ release
- effect on 5-HT-mediated Cai2+ release in 5-HT2AR–CHO cells (5-HT2AR): did not induce Cai2+ release or alter Cai2+ release evoked by 10 nM 5-HT
- Cai2+ release, peptide alone (unstimulated) (5-HT2CR; [6]): did not induce Cai2+ release
- effect on 5-HT-evoked Cai2+ release (5-HT2CR; [14]): No main effect
